Measured values collected from several papers.
Target: Tyrosine-protein kinase Mer (MERTK, Homo sapiens, UniProt Q12866)
Sequence (Q12866 21-999, as in one of the studies): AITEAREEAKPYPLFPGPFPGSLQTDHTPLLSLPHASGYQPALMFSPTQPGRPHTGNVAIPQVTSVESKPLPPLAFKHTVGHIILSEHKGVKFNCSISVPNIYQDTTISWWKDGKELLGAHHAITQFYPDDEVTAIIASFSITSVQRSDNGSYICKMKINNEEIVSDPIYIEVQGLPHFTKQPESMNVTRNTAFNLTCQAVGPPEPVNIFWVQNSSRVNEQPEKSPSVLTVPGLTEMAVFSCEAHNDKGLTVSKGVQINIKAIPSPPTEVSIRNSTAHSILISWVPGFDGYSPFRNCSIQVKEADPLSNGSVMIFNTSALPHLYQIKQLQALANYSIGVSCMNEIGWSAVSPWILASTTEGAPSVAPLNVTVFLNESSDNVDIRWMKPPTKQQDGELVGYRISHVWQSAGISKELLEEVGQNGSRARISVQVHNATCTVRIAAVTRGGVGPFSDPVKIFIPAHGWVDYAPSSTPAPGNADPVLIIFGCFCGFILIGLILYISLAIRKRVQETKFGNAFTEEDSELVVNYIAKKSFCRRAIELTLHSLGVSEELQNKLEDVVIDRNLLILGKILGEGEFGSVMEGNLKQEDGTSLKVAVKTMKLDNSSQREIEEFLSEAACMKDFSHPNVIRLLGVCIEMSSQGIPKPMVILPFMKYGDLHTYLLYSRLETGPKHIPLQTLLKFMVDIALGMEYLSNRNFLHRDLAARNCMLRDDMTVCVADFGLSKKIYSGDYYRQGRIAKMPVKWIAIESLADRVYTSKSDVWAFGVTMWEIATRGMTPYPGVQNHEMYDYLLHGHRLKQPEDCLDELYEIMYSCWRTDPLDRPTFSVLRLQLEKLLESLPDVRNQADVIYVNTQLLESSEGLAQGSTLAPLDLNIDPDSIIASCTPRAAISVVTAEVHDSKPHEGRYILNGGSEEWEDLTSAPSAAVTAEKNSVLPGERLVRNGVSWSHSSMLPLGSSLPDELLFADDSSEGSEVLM

Compound	effect on	mode	method	tested at	endpoint	result
COc1cc(Nc2ncc(F)c(Nc3ccc4c(n3)NC(=O)C(C)(C)O4)n2)cc(OC)c1OC	binding		competition with immobilised ligand	10 µM	inhibition	100%
Cc1nn(C)cc1-c1nc2c(N3CCN(Cc4ccc(Cl)cc4)CC3)c(Cl)cnc2[nH]1	binding		competition with immobilised ligand	1 µM	remaining binding	100%
COc1ncccc1-c1cnn2ccc(N3CCN(C(=O)OC(C)C)CC3)nc12	binding		competition with immobilised ligand	1 µM	remaining binding	100%
C#Cc1n[nH]c2c(-c3cn(C(C)c4ccccn4)c(=O)[nH]c3=O)cc(F)cc12 (centres unmarked)	enzyme activity	inhibitor		1 µM	inhibition	99.6%
O=c1[nH]c2ccccc2n1C1CCN(Cc2ccc(-c3[nH]c4cc5ncnc5cc4nc3-c3ccccc3)cc2)CC1	cell-free assay			0.5 µM	remaining signal	96.2%
Cn1cc(-c2cccc(N3CCc4c(sc5c4CC(C)(C)C5)C3=O)c2CO)cc(Nc2ccncn2)c1=O	enzyme activity	inhibitor		1 µM	inhibition	1%
CC(C)(C)c1cc(C=C(C#N)C#N)cc(Br)c1O	enzyme activity	inhibitor		0.5 µM	remaining activity	97.3%
N#CC1(c2ccccn2)CCN(Cc2cc(C(=O)O)c(=O)n3ccccc23)CC1	cell-free assay		competition with immobilised ligand	1 µM	remaining binding	100%
Cn1cc(-c2cc(F)cc(N3CCn4c(cc5c4CCCC5)C3=O)c2CO)cc(Nc2ccc(N3CCN(C4COC4)CC3)cn2)c1=O	enzyme activity	inhibitor		0.1 µM	inhibition	11%
Cn1cncc1[C@@](O)(COc1ccc(C#N)cc1-c1ccc(OC(F)(F)F)cc1)c1ccc(C#N)cc1	cell-free assay		competition with immobilised ligand	1 µM	remaining binding	69%
Nc1ncc(-c2nc(N3CCOCC3)nc(N3CCOCC3)n2)c(C(F)F)n1	binding		competition with immobilised ligand	10 µM	remaining binding	87%
